{"source": "paper PMC2939729", "about": "(Cancer cell, 2010)", "key": {"[1]": {"test": "Pharmacokinetics in Sprague-Dawley rats", "assay_type": "in vivo", "settings": "single oral dose of 2 mg/kg"}, "[2]": {"settings": "mouse, in vivo, ip, 50 mg/kg"}, "PLK4 [3]": {"target": "T1, PLK4 (Homo sapiens, UniProt O00444)", "T1 sequence (O00444 1-970)": "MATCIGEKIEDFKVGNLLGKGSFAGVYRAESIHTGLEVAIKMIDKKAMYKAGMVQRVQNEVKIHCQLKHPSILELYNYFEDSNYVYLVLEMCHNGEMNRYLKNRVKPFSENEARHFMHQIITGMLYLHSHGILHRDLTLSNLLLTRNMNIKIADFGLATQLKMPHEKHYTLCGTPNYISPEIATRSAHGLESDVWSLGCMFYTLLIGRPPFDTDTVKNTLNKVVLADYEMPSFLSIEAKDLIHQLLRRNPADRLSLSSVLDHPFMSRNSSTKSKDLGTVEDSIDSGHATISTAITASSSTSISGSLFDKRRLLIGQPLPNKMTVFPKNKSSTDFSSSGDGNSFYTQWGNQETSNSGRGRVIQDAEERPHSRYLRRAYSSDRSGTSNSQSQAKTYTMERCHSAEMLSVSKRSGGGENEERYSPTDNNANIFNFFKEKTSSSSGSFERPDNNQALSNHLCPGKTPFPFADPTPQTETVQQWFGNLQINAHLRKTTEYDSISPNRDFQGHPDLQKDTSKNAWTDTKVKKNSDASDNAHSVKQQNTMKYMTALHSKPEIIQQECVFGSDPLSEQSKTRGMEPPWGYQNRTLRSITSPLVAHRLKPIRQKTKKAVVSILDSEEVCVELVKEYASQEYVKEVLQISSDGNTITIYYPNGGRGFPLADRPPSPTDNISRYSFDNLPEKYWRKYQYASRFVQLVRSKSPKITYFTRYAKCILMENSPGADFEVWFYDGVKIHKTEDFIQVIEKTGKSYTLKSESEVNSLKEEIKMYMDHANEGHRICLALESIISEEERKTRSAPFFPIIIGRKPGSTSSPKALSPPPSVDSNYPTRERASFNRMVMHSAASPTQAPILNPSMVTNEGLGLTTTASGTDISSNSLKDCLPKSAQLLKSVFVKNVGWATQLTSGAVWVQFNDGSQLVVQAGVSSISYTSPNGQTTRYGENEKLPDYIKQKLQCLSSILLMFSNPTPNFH", "test": "Inhibitory effect on PLK4 in vitro and in vivo"}, "HeLa cells": {"tested_on": "HeLa cells", "test": "HeLa cell proliferation, MTT assay", "assay_type": "cell-based, human", "settings": "5 μM, 48 hr, compared with Ad-BMK1(AEF)"}, "BMK1 [4]": {"target": "T2, BMK1 (Homo sapiens, UniProt Q13164)", "test": "in vitro ATP-site competition binding assay, panel of 402 kinases", "settings": "10 μM inhibitor"}, "BMK1 [5]": {"target": "T2, BMK1", "test": "A549 xenograft: BMK1 activation and p21 in tumor homogenates", "assay_type": "in vivo", "settings": "Nod/Scid mice, 50 mg/kg twice a day, 2 days"}, "DCAMKL1": {"target": "T3, DCAMKL1 (Homo sapiens, UniProt O15075)", "T3 sequence (O15075 1-740)": "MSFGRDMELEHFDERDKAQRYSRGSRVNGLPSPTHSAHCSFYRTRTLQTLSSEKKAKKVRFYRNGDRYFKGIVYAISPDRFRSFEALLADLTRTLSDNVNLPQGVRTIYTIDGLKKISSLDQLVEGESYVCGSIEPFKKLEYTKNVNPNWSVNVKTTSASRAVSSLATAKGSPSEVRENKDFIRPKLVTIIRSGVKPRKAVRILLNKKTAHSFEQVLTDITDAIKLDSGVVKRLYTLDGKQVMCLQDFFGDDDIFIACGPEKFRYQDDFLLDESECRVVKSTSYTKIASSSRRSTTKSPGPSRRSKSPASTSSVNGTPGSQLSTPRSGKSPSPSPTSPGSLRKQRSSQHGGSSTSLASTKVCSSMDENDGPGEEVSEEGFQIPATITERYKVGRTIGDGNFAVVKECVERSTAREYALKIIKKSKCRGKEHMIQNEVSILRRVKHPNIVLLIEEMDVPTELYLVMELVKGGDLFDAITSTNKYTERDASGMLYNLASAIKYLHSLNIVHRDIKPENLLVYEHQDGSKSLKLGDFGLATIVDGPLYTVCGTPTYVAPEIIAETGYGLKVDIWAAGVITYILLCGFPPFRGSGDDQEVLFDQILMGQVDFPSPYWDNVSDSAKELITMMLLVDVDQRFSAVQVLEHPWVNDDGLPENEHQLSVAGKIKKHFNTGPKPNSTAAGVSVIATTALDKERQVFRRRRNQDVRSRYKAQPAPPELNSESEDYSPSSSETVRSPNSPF", "test": "in vitro ATP-site competition binding assay, panel of 402 kinases", "settings": "10 μM inhibitor"}, "BMK1 [6]": {"target": "T2, BMK1", "test": "in vitro kinase assay of BMK1 immunoprecipitated from HEK293 cells", "assay_type": "biochemical", "settings": "BMK1 immunoprecipitated from HEK293 co-transfected with MEK5D and BMK1"}, "PLK4 [7]": {"target": "T1, PLK4", "test": "in vitro ATP-site competition binding assay, panel of 402 kinases", "settings": "10 μM inhibitor"}, "MEK5": {"target": "T4, MEK5 (Homo sapiens, UniProt Q13163)", "T4 sequence (Q13163 1-448)": "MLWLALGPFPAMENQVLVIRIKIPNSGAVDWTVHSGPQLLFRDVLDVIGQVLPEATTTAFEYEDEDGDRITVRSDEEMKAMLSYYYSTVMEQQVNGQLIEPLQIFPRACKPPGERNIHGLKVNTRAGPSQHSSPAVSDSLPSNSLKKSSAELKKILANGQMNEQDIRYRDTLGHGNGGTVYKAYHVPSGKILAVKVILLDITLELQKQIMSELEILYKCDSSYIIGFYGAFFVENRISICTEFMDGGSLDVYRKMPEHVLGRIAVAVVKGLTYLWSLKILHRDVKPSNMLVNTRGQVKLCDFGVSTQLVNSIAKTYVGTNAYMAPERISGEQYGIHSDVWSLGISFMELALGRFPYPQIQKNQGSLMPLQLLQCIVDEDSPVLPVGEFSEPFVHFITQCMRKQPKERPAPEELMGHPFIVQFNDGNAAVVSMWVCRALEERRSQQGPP", "test": "KiNativ profiling in HeLa cell lysates", "assay_type": "binding", "settings": "at up to 50 μM", "outline": "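HeLa lysates (5 mg/mL total protein) were preincubated 15 min with test compound at 50, 10, 2, 0.8 or 0 μM. ATP or ADP acylphosphate probe was then added (5 μM final) for 10 min, and the reaction was stopped with urea and processed for MS. Each kinase signal came from up to four fragment ions of its peptide-probe conjugate. % inhibition was taken against untreated lysate, with duplicate reactions.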"}, "ERK1/2": {"tested_on": "ERK1/2", "test": "EGF-induced ERK1/2 activation in HeLa cells", "assay_type": "cell-based, human", "settings": "1 μM compound for one hour, EGF 17 min"}}}
{"smiles": "CCOc1cc(N2CCC(O)CC2)ccc1Nc1ncc2c(n1)N(C)c1ccccc1C(=O)N2C", "note": "[XMD8-92]", "values": [{"measurement": "maximal plasma concentrations", "setting": "[1]", "value": "approximately 500 nM"}, {"measurement": "time of maximal plasma concentrations", "setting": "[1]", "value": "≤ 30", "unit": "min"}, {"measurement": "plasma concentration remaining 8 hr post dose", "setting": "[1]; 8 hr", "value": 34, "unit": "nM"}, {"measurement": "tolerability", "setting": "[2]", "value": "well tolerated"}, {"measurement": "inhibitory effect on PLK4", "setting": "PLK4 [3]", "value": "no significant inhibitory effect"}, {"measurement": "extent of inhibition of proliferation", "setting": "HeLa cells", "value": "indistinguishable from that by dominant negative BMK1"}, {"measurement": "displacement by XMD8-92", "setting": "BMK1 [4]", "value": "greater than 90%"}, {"measurement": "BMK1 activation in tumors", "setting": "BMK1 [5]", "value": "effectively inhibit"}, {"measurement": "p21 expression in tumors", "setting": "BMK1 [5]", "value": "induce"}, {"measurement": "displacement by XMD8-92", "setting": "DCAMKL1", "value": "greater than 90%"}, {"measurement": "BMK1 activity in in vitro kinase assays", "setting": "BMK1 [6]", "value": "significantly reduced"}, {"measurement": "displacement by XMD8-92", "setting": "PLK4 [7]", "value": "greater than 90%"}, {"measurement": "inhibition of MEK5", "setting": "MEK5", "value": "not significantly inhibited"}, {"measurement": "Growth factor-induced activation of cellular ERK1/2", "setting": "ERK1/2", "value": "but not the structurally similar ERK1/2"}]}
